# Most compounds without a hit are left out; they make up all but 8.8% or so of the library.
# RORa activator: activates the human nuclear receptor RORA | P35398 | CHO-K1 Gal4-RORA LBD luciferase reporter, luminescence; percent increase over mock-subtracted basal signal | activation, % at 10 µM | actives 1.5% (n = 65,000);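 active = activation above the mean of all tested compounds plus 3 SD, cut at about 49% in these data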;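 also: 0% = DMSO-treated RORA cells and 100% = added signal equal to DMSO minus mock-transfected cells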
# S1P1 ag-PAM: activates or potentiates agonism at human S1P1 receptor. actives 0.57% (n = 56,000). AID 449. S1P1 CRE-bla cells, forskolin, beta-lactamase FRET, potentiator mode; S1P1 agonist co-added at EC20, 2 nM; 100% = saturating reference agonist, 0% = basal. activation, % at 9.5 µM;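 active = activation above a cutoff set at the mean activation of all tested compounds plus 3 SD, cut at about 54% in these data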;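 also: forskolin at 4 µM as EC80 and the EC20 agonist is SEW2871; 100% = SEW2871 at its EC100 plus forskolin at EC80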
# Target sequence (P21453 whole entry, looked up): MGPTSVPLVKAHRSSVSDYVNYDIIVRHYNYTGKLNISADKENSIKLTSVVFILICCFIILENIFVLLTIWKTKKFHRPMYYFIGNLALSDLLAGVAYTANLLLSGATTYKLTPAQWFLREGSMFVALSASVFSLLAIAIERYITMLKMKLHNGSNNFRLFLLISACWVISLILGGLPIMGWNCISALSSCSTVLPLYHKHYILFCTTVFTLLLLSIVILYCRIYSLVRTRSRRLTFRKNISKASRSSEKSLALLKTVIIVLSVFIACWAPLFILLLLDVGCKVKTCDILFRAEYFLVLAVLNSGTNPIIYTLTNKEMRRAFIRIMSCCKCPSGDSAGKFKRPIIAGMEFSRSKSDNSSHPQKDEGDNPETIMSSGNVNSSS
# S1P3 agonist: agonists of human S1P3 receptor | Q99500 | S1P3 NFAT-BLA reporter cells, agonism, FRET ratio; relative to 1 µM S1P, basal subtracted | activation, % at 4.5 µM | actives 0.1% (n = 60,000) | AID 373;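 active = activation above the screen-wide mean plus 3 SD, cut at about 4.5% in these data, passing the limit was not always enough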
#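 Assay system: stable CHO line with human S1P3, Gα16, NFAT-BLA reporter; Detection: FRET β-lactamase substrate fluorescence, excitation 405 nm, 460/535 nm emission ratio, background-subtracted; Read-out: percent activation versus median 1 µM S1P response, basal-subtracted, per plate; Incubation: cells plated overnight, compound 4 h 37 °C, substrate 2 h RT.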
# M1 ag: activates the M1 muscarinic receptor | actives 3% (n = 64,000) | AID 626 | B-score at 10 µM | CHO-M1 cells, Fluo-4 calcium fluorescence, agonist mode; active compounds read high;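 active = fluorescence rise, raw or as B-score row- and column-corrected plate score, outside the 99.7% band of its plate's samples, either direction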
# SF1 activator: activators of human nuclear receptor SF-1; CHO-K1 Gal4-SF-1 LBD luciferase reporter; % increase over DMSO SF-1-specific signal; activation, % at 10 µM; actives 1.9% (n = 65,000);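 active = activation above the mean activation of all tested compounds plus 3 SD, cut at about 50% in these data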
#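 Test system: CHO-K1 cells with Gal4–hSF-1 LBD chimera plus Gal4-driven luciferase; Input: 4,000 cells/well; Compound: 10 µM only; Times: 20 h compound treatment, 37 °C; Measured by: steady-glow luciferase luminescence, read after 15 min reagent incubation; Measure: percent activation versus DMSO; Control set: DMSO and mock-transfected background; Replicates: one test per compound.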
# M1 antag: antagonists of rat M1 muscarinic receptor; B-score at 10 µM; actives 3.4% (n = 64,000); CHO-M1 cells, Fluo-4 calcium, ACh EC80 antagonist mode; active compounds read low;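 active = calcium fluorescence response, raw or row-and-column corrected B-score, differing from the plate sample mean either way at a set confidence level, mostly lower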
# M1 antag conf: M1 muscarinic receptor (rat) antagonism, confirmed | AID 677 | calcium response (max-min fluorescence) at 10 µM | actives 43% (n = 1,700) | shares compounds with M1 antag | CHO-M1 cells, Fluo-4 calcium, ACh EC80 antagonism; active compounds read low;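 active = calcium response below the same-plate mean of wells given acetylcholine alone at its 80%-effect dose, minus 3 SD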;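 also: raw fluorescence intensity difference in arbitrary instrument units and not normalized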
# mGluR4 antag: acts on human mGluR4 in M1 antagonist selectivity test; shares compounds with M1 antag; CHO-mGluR4 calcium flux, Fluo-4 fluorescence, glutamate EC80; active compounds read low; fluorescence response (max-min) at 10 µM; actives 0.9% (n = 1,700); AID 678;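 active = fluorescence response below the plate's average for near-maximal glutamate wells, less 3 SD of those wells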;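 also: raw unnormalized fluorescence span taken in the window right after glutamate addition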
# * hit, by the source's call; nt = no result given.
SMILES,RORa activator,S1P1 ag-PAM,S1P3 agonist,M1 ag,SF1 activator,M1 antag,M1 antag conf,mGluR4 antag
CCSc1nc2c(c(=O)n1Cc1ccccc1)SC(C)C2 (stereo not given),16.4,2.6,-0.9,1.07,4.0,-3.73*,373*,245
COC(=O)c1[nH]c2ccc(C)cc2c1NC(=O)CCN1CCN(Cc2ccc3c(c2)OCO3)CC1,5.4,-0.5,-1.1,-0.0243,-10.6,-20.2*,38.2*,226
CC(=O)c1ccc(Nc2nc(C)nc3c2oc2ccccc23)cc1,28.3,-11.9,-1.4,1.07,-1.3,0.394,nt,nt
COC(=O)C1=C(N)Oc2cc(C)n(CC3CCCO3)c(=O)c2C1c1ccccc1OC (stereo not given),-6.0,-14.5,-0.7,0.435,-3.2,-0.273,nt,nt
Cc1cc(C)n(-c2nncn2/N=C/c2ccccc2F)n1,-2.6,7.4,-1.3,-1,-8.0,-3.33*,576,233
N=c1c2c(n(Cc3ccc(Cl)c(Cl)c3)c3c1CCC3)CCCC2,17.3,-7.3,-1.1,-0.352,-7.1,-2.45*,433*,236
Nc1nc(C2CCCN2S(=O)(=O)c2ccc(Cl)cc2)cs1 (stereo not given),3.4,9.4,-0.5,-0.297,-1.0,1.22,nt,nt
O=C1CC(N2CCN(c3ccccc3Cl)CC2)C(=O)N1c1cccc(F)c1 (stereo not given),-27.6,-9.4,-0.8,0.543,3.7,-1.74*,650,229
NCCCCCc1nnc(SCc2cccc(Cl)c2)o1,-15.1,-1.0,-0.2,-0.349,-15.6,-5.2*,415*,282
Cc1ccccc1S(=O)(=O)Cc1ccc(C(=O)N2CC(C)CC(C)C2)o1 (stereo not given),22.2,-3.5,0.5,-0.89,3.5,0.00806,nt,nt
CCn1c(SCC(=O)N2CCCc3ccccc32)nc2cccnc21,-0.3,4.5,-0.7,-1.3,-16.0,-0.264,nt,nt
CCOc1ccc(S(=O)(=O)Nc2cc(Cl)ccc2O)cc1,15.0,nt,-0.6,-0.0585,-10.8,-3.06*,457*,225
CC(C)NC(=O)CSc1nncn1-c1ccccc1,3.0,3.9,-0.7,-0.571,11.5,-0.000864,nt,nt
Clc1ccccc1CSc1ncccn1,0.2,-10.7,-0.6,0.388,2.9,0.0421,nt,nt
O=C(Oc1ccc(Cl)cc1)N1CCCCC1,29.5,nt,nt,0.574,18.6,-0.599,nt,nt
COc1ccc(Cc2nnc(SCC(=O)N3CCN(c4ccccc4)CC3)o2)cc1,16.8,-6.5,0.4,-1.49,-11.2,-0.00759,nt,nt
CCOCC(=O)Nc1cc(C(=O)OC)ccc1C(=O)OC,-3.3,nt,nt,-1.04,-9.2,-0.21,nt,nt
Cc1nc(NCc2ccco2)[nH]c(=O)c1CCC(C)C,21.4,nt,-0.9,0.95,-8.1,-2.43*,619,289
O=C(CN1C(=O)COc2ccccc21)N(CCCN1CCOCC1)CC1CC=CCC1 (stereo not given),12.8,8.4,-0.4,0.938,-7.3,-0.0792,nt,nt
O=C(c1ccccc1)c1ccc(OCC(O)CN2CCCCC2)cc1 (stereo not given),9.9,nt,-0.3,0.0439,19.8,-2.21*,381*,264
O=C1CC(c2ccco2)Cc2nc(N3CCN(Cc4ccc5c(c4)OCO5)CC3)ncc21 (stereo not given),-0.3,-4.9,0.3,0.00937,-6.8,-1.88*,509*,267
Cc1ccc(OCC(=O)Nc2ccc(N3CCCC3)cc2)cc1C,-3.3,-17.8,-1.6,-0.928,-19.1,-3.64*,527,243
c1ccc(Cn2nnnc2C(c2ccccc2)N2CCN(c3nc4ccccc4s3)CC2)cc1 (stereo not given),3.6,13.1,-0.6,-1.42,10.0,-2.15*,623,241
CCOC(=O)c1ccc(Nc2cc(C)nc3ncnn23)cc1,-5.6,-13.0,-0.9,-1.3,-14.7,-0.367,nt,nt
O=C1CC(c2ccc(Cl)c(Cl)c2)CC(O)=C1C=NCCN1CCNCC1 (stereo not given),5.2,-8.0,-2.1,0.208,-12.5,-13.2*,173*,238
SMILES,RORa activator,S1P1 ag-PAM,S1P3 agonist,M1 ag,SF1 activator,M1 antag,M1 antag conf,mGluR4 antag
COc1ccc(C(=O)n2nc(-c3ccccc3)nc2N)cc1OC,-14.3,-26.8,-0.7,1.08,-19.1,0.123,nt,nt
COc1ccc2cc3cc(C(=O)NCCN4CCN(Cc5ccccc5)CC4)oc3nc2c1,25.1,6.0,-0.6,1,23.0,-2.2*,486*,254
CC(NC(=O)c1ccc(N(C)C)cc1)C(c1cccs1)N1CCN(C)CC1 (stereo not given),-1.9,3.6,-0.6,0.187,-2.8,-3.93*,632,183
COc1ccc2c(c1)N(C)C(=O)CC(c1ccccc1)=N2,2.3,-15.0,0.2,0.956,3.1,-0.267,nt,nt
O=c1c2ccccc2nnn1CSc1nnc(Nc2ccccc2)s1,-4.5,9.6,-1.1,-0.929,-9.2,0.131,nt,nt
CCOC(=O)c1cccc(NC(=O)CSc2nnc(COc3ccccc3C)o2)c1,-22.6,5.5,-0.4,-1.04,12.5,-0.0428,nt,nt
C=CCn1c(SCc2ccccc2C#N)nnc1-c1cc(Br)ccc1O,-0.2,nt,-0.6,1.39,18.9,-3.77*,330*,193
CC(C(=O)N(C1CC1)C1(C(=O)Nc2ccccc2)CCCC1)N1C(=O)c2ccccc2C1=O (stereo not given),21.0,35.7,-1.2,-0.509,6.7,0.677,nt,nt
CN(C)c1ccc(-c2nn3c(-c4ccccc4Cl)nnc3s2)cc1,-11.6,-52.8,-0.9,-0.373,8.5,-5.89*,527,198
CCc1c(C#N)c(SCc2c(C)noc2C)nc2c1C(=O)CC(C)(C)C2,-12.4,nt,nt,-0.0365,-1.3,-0.127,nt,nt
C=CCn1c(COc2ccc(Cl)cc2)nnc1SCC(=O)N1CC(=O)Nc2ccccc21,-15.3,-7.3,-1.7,0.195,7.7,-0.927*,537,237
CCCCc1ccc(Nc2ncnc3nc[nH]c23)cc1,16.9,2.5,-1.3,-0.066,34.9,-0.596,nt,nt
CCCCc1nnc(SCCSc2nnc(CCCC)n2N)n1N,2.3,-26.1,-0.6,0.125,-9.4,0.946,nt,nt
CCOC(=O)N1CCN(C(=O)CN(c2ccc(OCc3ccccc3)cc2)S(C)(=O)=O)CC1,3.1,nt,-0.4,0,8.4,0.0729,nt,nt
Cn1c(Sc2nc3ccccc3n2C)nc2ccccc21,-12.7,-7.9,0.0,0.107,-18.7,-0.00654,nt,nt
